Activity calls are given as the source filed them. The calls are words filed in the database; no cut-off is given here.
Legend:
[1] = biological target: T1, Cyclin-dependent kinase 4/cyclin D1 (Homo sapiens) (UniProt P11802+P24385); experiment: Inhibition of recombinant human N-terminal GST-tagged CDK4 (S4 to E303 residues)/Cyclin D1 (Q4 to I295 residues) expressed in sf9 cells at 10 uM using RBCTF as substrate measured after 1 hr by ADP-glo luminescence assay relative to control
CDK2/Cyclin A2 = CDK2/Cyclin A2 (Homo sapiens, UniProt P24941); experiment: Inhibition of human full length N-terminal GST-fused CDK2 (M1 to L298 residues)/human full length Cyclin-A2 (M1 to L432 residues) expressed in Sf9 cells using histone H1 as substrate measured after 1 hr by ADP-glo luminescence assay
[2] = biological target: Cyclin-dependent kinase 1/cyclin B1 (Homo sapiens, UniProt P06493); experiment: Inhibition of recombinant human N-terminal GST/His6-tagged CDK1 (M1 to M297 residues)/CyclinB1 (M1 to V433 residues) expressed in Sf9 insect cells using RBCTF as substrate measured after 1 hr by ADP-glo luminescence assay
CDK6/cyclin D1 = CDK6/cyclin D1 (Homo sapiens, UniProt Q00534); experiment: Inhibition of CDK6/cyclin D1 (unknown origin) using RBER-CHKtide as substrate measured after 1 hr by ADP-glo luminescence assay; format: protein-complex assay
Summary of the method: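 ADP-Glo kinase assay with 200 ng Cdk-cyclin enzyme, ATP (125 µM in 2.5x mix) and 25 µg substrate (RBCTF or RBER-CHKtide, per Cdk). Buffer: Tris, MgCl2, BSA, DTT, MnCl2 cofactor, DMSO. Reaction 1 h at 21°C; ADP-Glo 40 min, then detection reagent 40 min. Luminescence read. IC50 by 4-parameter fit; three independent experiments.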

Tubulin (Sus scrofa) = Tubulin (Sus scrofa) (UniProt P02554+P02550); experiment: Inhibition of porcine tubulin polymerization at 5 uM incubated for 1 min by fluorescence based assay; format: protein assay
Summary of the method: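 Compounds added from 10x stocks in duplicate and warmed at 37°C ≤1 min. Ice-cold tubulin pre-mix then added. Fluorescent reporter read at ex 360/em 460 nm for 60 min. Paclitaxel served as enhancer control, CaCl2 as inhibitor control.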

T47D [3] = experiment: Cell cycle arrest in human T47D cells assessed as ratio of G1 to S phase at 0.75 uM measured after 18 hrs by propidium iodide staining based flow cytometry (reference value: 2.65); format: functional
T47D [4] = experiment: Cell cycle arrest in human T47D cells assessed as ratio of G1 to S phase at 1.5 uM measured after 18 hrs by propidium iodide staining based flow cytometry (reference value: 2.65); format: functional
T47D [5] = experiment: Cell cycle arrest in human T47D cells assessed as accumulation at sub-G1 phase at 0.75 uM measured after 18 hrs by propidium iodide staining based flow cytometry relative to control; format: functional
[6] = biological target: T1, Cyclin-dependent kinase 4/cyclin D1 (Homo sapiens); experiment: Inhibition of CDK4/cyclin D1 in human T47D cells assessed as reduction in phosphorylation of pRb at Ser780 residues at 0.75 to 1.5 uM measured after 18 hrs by Western blot analysis; format: cell-based
Summary of the method: (§1)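 T47D cells left untreated or treated 18 h at 0.75 or 1.5 µM. Western blots probed with phospho-specific pRb antibodies (Ser780, Ser795, Ser807/811) and a total-pRb antibody; HRP-conjugated secondary for detection.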

[7] = biological target: T1, Cyclin-dependent kinase 4/cyclin D1 (Homo sapiens); experiment: Inhibition of CDK4/cyclin D1 in human T47D cells assessed as reduction in phosphorylation of pRb at Ser807/11 residues at 0.75 uM measured after 18 hrs by Western blot analysis; format: cell-based; summary of the method: as §1
[8] = biological target: T1, Cyclin-dependent kinase 4/cyclin D1 (Homo sapiens); experiment: Inhibition of CDK4/cyclin D1 in human T47D cells assessed as reduction in phosphorylation of pRb at Ser807/11 residues at 1.5 uM measured after 18 hrs by Western blot analysis; format: cell-based; summary of the method: as §1
T47D [9] = experiment: Cell cycle arrest in human T47D cells assessed as accumulation at G0/G1 phase at 0.75 uM treated 18 hrs post serum-starvation measured after 18 hrs in presence of fresh medium containing FBS by propidium iodide staining based flow cytometry (reference value: 60.3%); format: functional
Calu-1 [10] = experiment: Cell cycle arrest in human Calu1 cells assessed as increase in accumulation at S phase at 0.9 uM treated 18 hrs post serum-starvation measured after 18 hrs in presence of fresh medium containing FBS by propidium iodide staining based flow cytometry relative to control; format: functional
Calu-1 [11] = experiment: Cell cycle arrest in human Calu1 cells assessed as increase in accumulation at S phase at 1.8 uM treated 18 hrs post serum-starvation measured after 18 hrs in presence of fresh medium containing FBS by propidium iodide staining based flow cytometry relative to control; format: functional
MDA-MB-468 [12] = experiment: Cell cycle arrest in human MDA-MB-468 cells assessed as ratio of G1 to S phase at 22 uM measured after 18 hrs by propidium iodide staining based flow cytometry (reference value: 2.17); format: functional
MDA-MB-468 [13] = experiment: Cell cycle arrest in human MDA-MB-468 cells assessed as accumulation at sub-G1 phase at 10.85 uM measured after 18 hrs by propidium iodide staining based flow cytometry relative to control; format: functional
A549 [14] = experiment: Cell cycle arrest in human A549 cells assessed as accumulation at G2/M phase at 1.6 uM measured after 18 hrs by propidium iodide staining based flow cytometry (reference value: 18%); format: functional
A549 [15] = experiment: Up regulation of cyclin-B1 expression in human A549 cells at 0.8 to 1.6 uM measured after 18 hrs by Western blot analysis; format: functional, cell-based
A549 [16] = experiment: Effect on CDK1 expression in human A549 cells at 0.8 to 1.6 uM measured after 18 hrs by Western blot analysis; format: functional, cell-based
A549 [17] = experiment: Cell cycle arrest in human A549 cells assessed as accumulation at G2/M phase at 0.8 uM treated 32 hrs post mimosine addition measured after 18 hrs in presence of fresh medium by propidium iodide staining based flow cytometry (reference value: 14%); format: functional
A549 [18] = experiment: Cell cycle arrest in human A549 cells assessed as accumulation at G2/M phase at 1.6 uM treated 32 hrs post mimosine addition measured after 18 hrs in presence of fresh medium by propidium iodide staining based flow cytometry (reference value: 14%); format: functional
A549 [19] = experiment: cells; details: Homo sapiens, A549, 72 h
Calu-1 [20] = experiment: cells; details: Homo sapiens, Calu-1, 72 h

SMILES: O=C(COc1ccc(-c2nc3ccccc3c(=O)[nH]2)cc1)Nc1cccc(Cl)c1
- inhibition [1]: 95%
- IC50 (CDK2/Cyclin A2): > 100 µM
- IC50 [2]: > 50 µM
- IC50 (CDK6/cyclin D1): > 100 µM
- inhibition (Tubulin (Sus scrofa)): Active
- Ratio (T47D [3]): 22
- Ratio (T47D [4]): 12
- Activity (T47D [5]): 0%
- inhibition [6]: Active
- inhibition [7]: inactive
- inhibition [8]: Active
- Activity (T47D [9]): 77%
- Activity (Calu-1 [10]): 0.7%
- Activity (Calu-1 [11]): -0.8%
- Ratio (MDA-MB-468 [12]): 3.15
- Activity (MDA-MB-468 [13]): 0%
- Activity (A549 [14]): 70%
- Activity (A549 [15]): inactive
- Activity (A549 [16]): inactive
- Activity (A549 [17]): 35%
- Activity (A549 [18]): 68%
- EC50 (A549 [19]): 0.8 µM
- EC50 (Calu-1 [20]): 0.9 µM

Source: ChEMBL document CHEMBL4480390, “Cink4T, a quinazolinone-based dual inhibitor of Cdk4 and tubulin polymerization, identified via ligand-based virtual screening, for efficient anticancer therapy” (Eur J Med Chem, 2019)
